The source of these data is ChEMBL document CHEMBL4513216, “Probing the Open Global Health Chemical Diversity Library for Multistage-Active Starting Points for Next-Generation Antimalarials” (ACS Infect Dis, 2020).

The data set in a line: Toxicity liver stage against HepG2, at 10uM. Type of data set: cell-based. Also noted: test concentration 10 uM, cell line HepG2-A16-CD81EGFP. The conditions noted are these: human, HepG2-A16-CD81EGFP cells; read-out: INHIBITION
The procedure, abridged:
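Uninfected HepG2-A16-CD81EGFP cells, 3 × 10^3 per well, 1536-well, plated on prespotted compound at 10 μM final, parasite-free screening media added to match infected plates; puromycin 10 μM positive, DMSO 0.5% negative; run in parallel with 48 h PbLuc assay at 37 °C, 5% CO2; viability by CellTiter-Glo luminescence, normalized to controls.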
Take `CN(CCc1ccccc1)Cc1nc(-c2cnccn2)no1`: the cytotoxicity at 10 µM was -0.911%.
As for `CCCN1CCN(C(=O)CCn2cccc2)CC1`, the cytotoxicity at 10 µM turned out to be 6.14%.
To `CCOc1ccccc1C(=O)N1CC(=O)N(C2CCC2)CC(O)C1` (stereo not drawn) belongs 2.55%.
For `NC(=O)[C@@H]1CN2CCN(C(=O)C3CC3)C[C@@H]2[C@H]1c1ccccc1` the value was 3.88%; for `N#Cc1cccc(CN2CCO[C@@H]3CNC[C@@H]32)c1`, 8.94%; for `O=C(NC1CC1)N1CCOC2(CCCN(c3cccc(F)c3)C2)C1` (stereo not drawn), 4.23%.
Turning to `CN(C)C(=O)N1CCCC2(CCN(Cc3ccc(Cl)c(F)c3)C2)C1` (stereo not drawn), the cytotoxicity at 10 µM was found to be 7.07%.
Regarding `CN1C2(CCN(Cc3ccc(F)cc3)C2)c2ccccc2S1(=O)=O` (stereo not drawn), the cytotoxicity at 10 µM amounted to 13.5%.
To `CC1=N[C@@]2(CC[C@@H]3CN(C(=O)NC(C)C)C[C@@H]32)C(=O)N1CC1CC1` belongs 7.1%.
`Cn1cnc2c1C(COCc1cccnc1)N(Cc1ccccc1)CC2` (stereo not drawn): the cytotoxicity at 10 µM turned out to be 13.5%.
To `Cc1occc1C(=O)N1C[C@@H](C(=O)N2CCCCO2)C[C@H]2OCC[C@H]21` belongs 12.1%; to `O=C(c1ccno1)N1CCO[C@]2(CCC[C@@H]2COCc2ccncc2)C1`, 10.2%; to `c1cncc(CN2CCCn3nnc(CN4CCCCC4)c3C2)c1`, 12.8%.
For `O=C1CC(c2ccc(C(F)(F)F)cc2)c2c(n3ccsc3nc2=O)N1` (stereo not drawn) the value was -1.4%; for `CC(=O)c1cccc(NC(=O)Cn2cc(-c3ccccc3)ncc2=O)c1`, -2.45%; for `CN1CC(Oc2ccc(Cl)cc2)=NC(SCC(=O)Nc2ccccc2)=N1`, -0.943%.
For `c1ccc(OCCCNCc2cccs2)nc1` the value was -0.336%; for `Cc1nc(N2CCCC2)ncc1-c1cc(O)n2ncnc2n1`, 10.6%; for `CC(=O)N1CCN(c2cnccn2)CC(CO)C1` (stereo not drawn), 3.03%.
Consider `CNc1nnc(SCc2nnc(C(C)(C)C)o2)s1`, for which the cytotoxicity at 10 µM was -1.05%.
For `Cc1nc(C)n(CC2CCCN2Cc2ccc(F)cc2C#N)n1` (stereo not drawn) the value was -2.59%; for `COC(=O)C1CCCN1C(=O)c1ccc(Br)cc1F` (stereo not drawn), 2.96%.
For `CC(C)c1nnc2n1CCN(c1nc3ccccc3o1)C2`, the cytotoxicity at 10 µM amounted to 4.12%.
`CCC(C)NC(=O)CCNC(=O)c1c[nH]cc1-c1cccc(OC)c1` (stereo not drawn): the cytotoxicity at 10 µM was 6.98%.
To `O=C(c1cc2c([nH]c1=O)CCC2)N1CCCCCC1c1ccncc1` (stereo not drawn) belongs -9.31%; to `CC(C)Oc1ncc(C(=O)N2CCC(CC(N)=O)CC2)cc1Cl`, -9.47%; to `CC(C)(C)c1n[nH]c(C2CN(C(=O)CCCn3cccn3)CCO2)n1` (stereo not drawn), -0.839%.
To `CC(C)C[C@H](NC(=O)CNC(=O)OC(C)(C)C)C(=O)OC(C)(C)C` belongs 11.9%; to `CC(NC(=O)C1CCN(S(N)(=O)=O)CC1)c1cccc(OC(F)F)c1` (stereo not drawn), -8.5%; to `CCCN(CC1CC1)C(=O)Cn1ccccc1=O`, 9.09%.
To `Cc1nnc([C@@H]2CC[C@@H]3[C@@H](CCN3S(C)(=O)=O)O2)o1` belongs -79.1%; to `CCN1C(=O)CO[C@@H]2CN(C(=O)C3CCOCC3)C[C@H]21`, -78.2%; to `Cc1cc(C(=O)N2CCC[C@]3(C[C@H](OCC4CC4)CO3)C2)no1`, -78.8%.
For `CC(=O)N1CCC2(CCN(C(=O)c3ccc(F)c(C(F)(F)F)c3)C2)C1` (stereo not drawn), the cytotoxicity at 10 µM is -76.1%.
For `CC(=O)NCC(=O)N1CCC2(CC1)CN(c1cccnc1)C(=O)CO2` the value was 3.76%; for `O=C(C1CCOC1)N1C[C@H]2CN(Cc3nccs3)C[C@H]2C1` (stereo partly drawn), 5.04%; for `O=c1c(-c2ccnc(NC3CCOCC3)n2)cnc2sc(Cl)cn12`, -0.962%.
For `COc1ccc(OC)c(C(C(=O)O)N2CCSCC2)c1` (stereo not drawn) the value was -1.02%; for `Cc1cc(C)cc(CCC(=O)NC(C)c2nnn[nH]2)c1` (stereo not drawn), 0.686%; for `CCc1cn[nH]c1C1CCCN(C(=O)c2cnc(NC(C)C)nc2)C1` (stereo not drawn), -13.2%.
To `CN1CCC(n2nc(Cc3cccs3)nc2-c2ccncc2)CC1` belongs -7.76%.
Turning to `CC(C)N(C)C(=O)c1coc(CN2CCN(c3ccccc3F)CC2)n1`, the cytotoxicity at 10 µM came out at 7.31%.
To `CC(C)n1cnnc1CN1C(=O)CCc2ccccc21` belongs 0.0849%; to `CC(C)c1nc(CN(C)Cc2ccc(O)c(Cl)c2)cs1`, -7.27%.
For `Cc1nccn1CCN(C)C(=O)C1CCN(C(=O)C2CCC2)CC1` the value was -1.45%; for `CC1(CCC(=O)N2CCC(n3cc(C4(O)CCCC4)nn3)CC2)CC1`, -7.69%.
To `CC(C)c1cc(C2CCN(C(=O)Cn3cncn3)CC2)[nH]n1` belongs 3.65%; to `Cc1[nH]c2ccc(CNc3cc(C#N)ccn3)cc2c1C`, -8.4%.
In the case of `Cc1cccc2cc(C(=O)N3CCSCC3)n(C)c12`, the cytotoxicity at 10 µM stood at 6.25%.
For `CN1CCN(Cc2ccc(Cl)cc2)CC1C(=O)O` (stereo not drawn), the cytotoxicity at 10 µM was -2.31%.
To `COCc1noc(CN2C[C@H](C3CC3)[C@@H](N(C)C)C2)n1` belongs 1.31%.
To `CCCS(=O)(=O)N1CCC2(CC1)CC(=O)N(Cc1cc(F)cc(F)c1)C2` belongs 8.78%; to `Cc1ccc2nc(-c3nc4c([nH]3)CC(C)(C)CNC4=O)cn2c1`, 5.31%; to `CCn1cc(CN(C)Cc2cnn(-c3ccc(F)cc3)c2)cn1`, -5.44%.
To `Cc1nc(CNC(=O)c2cc(COc3ccccc3F)[nH]n2)n[nH]1` belongs -7.42%.
`Cc1cc(=O)[nH]c(=O)n1-c1cccc(Cl)c1Cl`: the cytotoxicity at 10 µM is -3.57%.
To `Cc1ccccc1CCC(=O)N1CCc2ncnc(NCCO)c2CC1` belongs -21%.
Turning to `Cc1csc2c(N3CCNC(C(=O)NCc4cccnc4)C3)ncnc12` (stereo not drawn), the cytotoxicity at 10 µM came to 1.74%.
For the compound `CN(CCCOc1ccccc1Cl)C(=O)CN1CCNC1=O`, the cytotoxicity at 10 µM is -0.2%.
On to `Cc1cnn(C2CN(CC(=O)NCC(C)C)C2)c1`, for which the cytotoxicity at 10 µM was -1.33%.
For `Cc1cc(C)c(CNC(=O)NCC(O)c2ccccc2F)c(=O)[nH]1` (stereo not drawn) the value was -0.185%; for `COc1ccc(C(O)CNC(=O)NCc2c(C)cc(C)[nH]c2=O)cc1` (stereo not drawn), -2.99%.
For `O=C(NCc1ccccc1Cn1cncn1)C1CCCC1` the value was -2.34%.
On to `CN(C(=O)CN1CCC(NC(=O)c2cccs2)CC1)c1ccccc1`, for which the cytotoxicity at 10 µM was -8.55%.
For `O=C(NCc1cc[nH]n1)N1CCCC(N2CCCC2)C1` (stereo not drawn) the value was -3.18%; for `CCCc1n[nH]c(C2CN(C(=O)c3cccnc3N(C)C)CCO2)n1` (stereo not drawn), -2.91%.
For `CN1CC(C(=O)NCCOc2ccc3c(c2)OCO3)CC1=O` (stereo not drawn) the value was -4.35%; for `COCCCN1CCC(N(Cc2noc(C)n2)C(C)=O)C1` (stereo not drawn), -4.22%; for `Cn1cc(Cl)cc1C(=O)N1CCCN(Cc2ccccc2)CC1`, -5.19%.
To `CCNc1cc2c(nn1)CCN(C(=O)c1cccnc1N(C)C)C2` belongs -13.4%.
For the compound `Cc1cc(NC(=O)CCN2CCCCC2Cn2cncn2)no1` (stereo not drawn), the cytotoxicity at 10 µM is 4.23%.
On to `CCNC(c1ccc(CC)cc1)c1cccnc1` (stereo not drawn), for which the cytotoxicity at 10 µM was -5.4%.
To `NC(=O)c1cc(C2CCCN(CCOCC(F)(F)F)C2)n[nH]1` (stereo not drawn) belongs -11.8%; to `CC(C)(C)c1n[nH]c(C2CN(C(=O)c3ccsc3)CCO2)n1` (stereo not drawn), -12.3%; to `c1cnn(C2CN(Cc3nc(-c4ccsc4)no3)C2)c1`, -12.2%.
For `Cc1cc(NC(=O)NCc2ccccn2)n(C)n1` the value was 2.14%; for `CN1CCCc2cc(CNC(=O)c3ccc(NC4CC4)nc3)ccc21`, -3.03%.
On to `Cc1ccc(CC(=O)N2CCCCC2c2nc(C)cs2)cn1` (stereo not drawn), for which the cytotoxicity at 10 µM was found to be 2.6%.
For `O=C(NCc1ccco1)[C@@H]1CCO[C@@H]2CCN(c3ncccn3)C[C@H]21` the value was -77.6%; for `CCOCC1CN(C(=O)c2cscn2)Cc2cn(C)nc21` (stereo not drawn), -76.6%.
For `O=C(C[C@@H]1COC[C@H]2CN(CC3CC3)C[C@@H]12)N1CCCCO1` the value was 4.08%.
To `Cc1ccnc(OC[C@@]23CCO[C@@H]2CCN(c2ncc(F)cn2)C3)n1` belongs 10.9%; to `CC(C)NC(=O)[C@H]1C[C@@H]2[C@@H](C1)OCCN2Cc1ccsc1`, 9.49%; to `COCCNC(=O)[C@@H]1CN(Cc2sccc2C)C[C@H]2OCC[C@H]21`, 2.98%.
Regarding `CC(C)NC(=O)[C@H]1C[C@@H]2[C@@H](C1)OCCN2Cc1nccs1`, the cytotoxicity at 10 µM turned out to be 6.1%.
To `O=C1NC2(CCN(c3ncccn3)CC2)CC1c1cccnc1` (stereo not drawn) belongs -71.4%; to `COCCNC(=O)[C@@]12CCO[C@@H]1CCN(Cc1cc(C)on1)C2`, -69.8%; to `O=C(N1CCOCC1)[C@@]12CCO[C@@H]1CCN(C1CCC1)C2`, 3.33%.
To `CN(C)Cc1cnc2n1CCN(Cc1ccsc1)CC2` belongs -10.4%; to `O=C(c1cccc(F)c1)N1CCN2C[C@H](OCc3cccnc3)C[C@H]2C1`, 4.4%; to `O=C(c1ccc(F)cc1)N1C[C@H]2CCC[C@@]2(COCc2ccncc2)C1`, 8.04%.
To `CCc1nccn1CC(=O)N1C[C@@H]2CC[C@H]1CN(S(=O)(=O)N(C)C)C2` belongs -6.38%; to `O=C(CSCC1CC1)N1C[C@H]2CC[C@@H](C1)N(Cc1ccccn1)C2=O`, 5%.
